# Published values collected from several papers.
# Each line is one published result; the experiments were not run side by side.
# Target: Serine/threonine-protein kinase 10 (STK10, Homo sapiens, UniProt O94804)
SMILES,observed,technique,concentration,remaining binding [%]
CS(=O)(=O)c1cc(C2(NC(=O)c3cncc4c3cnn4-c3ccc(F)cc3)CC2)ccn1,cell-free assay,competition with immobilised ligand,1 µM,99
c1cnn2ncc(-c3ccnc(N4CCC45COC5)n3)c2c1,binding,,1 µM,91
COc1cnc(Nc2cccc(S(N)(=O)=O)c2)nc1N1CCN(c2ccccc2)C(=O)C1,binding,competition with immobilised ligand,1 µM,100
CN(CCCC(F)(F)F)c1nccc(-c2cnn3ncccc23)n1,binding,,1 µM,100
COc1cnc(Nc2cccc(S(N)(=O)=O)c2)nc1N1CCN(c2ccccc2)CC1,binding,competition with immobilised ligand,1 µM,100
CC1CCCN1c1nccc(-c2cnn3ncccc23)n1 (centres unmarked),binding,,1 µM,96
O=C(c1ccc(Nc2ncc(Cl)c(-c3ccc(Cl)s3)n2)cc1)N1CCC(N2CCCC2)CC1,binding,competition with immobilised ligand,1 µM,28
FC(F)(F)Oc1cccc(-c2cnc3ccc(-c4ccncc4)nn23)c1,binding,competition with immobilised ligand,5 µM,0.3
CS(=O)(=O)NCC[C@H](NC(=O)c1cncc2c1cnn2-c1ccc(F)cc1)c1ccnc(S(C)(=O)=O)c1,cell-free assay,competition with immobilised ligand,1 µM,100
O=C(NCC1CCOCC1)c1n[nH]cc1NC(=O)c1c(F)cccc1F,binding,competition with immobilised ligand,1 µM,100
O=C(NCCCN1CCOCC1)c1ccc(Nc2ncc(Cl)c(-c3ccc(Cl)s3)n2)cc1,binding,competition with immobilised ligand,1 µM,57
CN(C)c1nccc(-c2cnn3ncccc23)n1,binding,,1 µM,100
CC1=C(C#N)[C@@H](c2ccc3[nH]nc(C)c3c2)C(C#N)=C(c2ccc(Cl)cc2)N1,cell-free assay,competition with immobilised ligand,1 µM,100
N[C@@H]1CCN(c2nccc(-c3cnn4ncccc34)n2)C1,binding,,1 µM,100
Cc1c(NC(=O)c2cc(C(N)=O)nc3cc(F)ccc23)c(C(F)(F)F)nn1Cc1ccc(C(C)(C)C)cc1,cell-free assay,competition with immobilised ligand,1 µM,88
CCN1CCN(Cc2ccc(C(=O)Nc3ccc(C)c(Oc4ccc5c(c4)CC(=O)N5)c3)cc2C(F)(F)F)CC1,binding,competition with immobilised ligand,1 µM,3.2
CN(C)C(=O)Cn1cc(-c2nc([C@@](C)(c3ccc(-c4cnc(N)nc4)cc3)C3CC3)no2)cn1,cell-free assay,competition with immobilised ligand,1 µM,89
C[C@H]1CCN(c2nccc(-c3cnn4ncccc34)n2)C1,binding,,1 µM,100
O=C(O)[C@@H]1[C@@H](Cn2nnc3ccccc3c2=O)CC[C@H]1C(=O)c1ccc(OCCC2CCOCC2)cc1,cell-free assay,competition with immobilised ligand,1 µM,84
O=C(NCCCN1CCOCC1)c1ccc(Nc2nccc(-c3cc4ccccc4s3)n2)cc1,binding,competition with immobilised ligand,1 µM,94
